# Columns and labels:
# [1] = biological target: T1, Guanylate cyclase soluble subunit alpha-1 (Rattus norvegicus) (UniProt P19686); assay: Activation of recombinant rat sGC alpha1 subunit expressed in CHO cells assessed as induction of [32P-cGMP] formation using alpha-[32P-GTP] as substrate measured after 6 mins by luminescence assay; assay type: cell-based; conditions: filed as activator
# T1 sequence (whole entry): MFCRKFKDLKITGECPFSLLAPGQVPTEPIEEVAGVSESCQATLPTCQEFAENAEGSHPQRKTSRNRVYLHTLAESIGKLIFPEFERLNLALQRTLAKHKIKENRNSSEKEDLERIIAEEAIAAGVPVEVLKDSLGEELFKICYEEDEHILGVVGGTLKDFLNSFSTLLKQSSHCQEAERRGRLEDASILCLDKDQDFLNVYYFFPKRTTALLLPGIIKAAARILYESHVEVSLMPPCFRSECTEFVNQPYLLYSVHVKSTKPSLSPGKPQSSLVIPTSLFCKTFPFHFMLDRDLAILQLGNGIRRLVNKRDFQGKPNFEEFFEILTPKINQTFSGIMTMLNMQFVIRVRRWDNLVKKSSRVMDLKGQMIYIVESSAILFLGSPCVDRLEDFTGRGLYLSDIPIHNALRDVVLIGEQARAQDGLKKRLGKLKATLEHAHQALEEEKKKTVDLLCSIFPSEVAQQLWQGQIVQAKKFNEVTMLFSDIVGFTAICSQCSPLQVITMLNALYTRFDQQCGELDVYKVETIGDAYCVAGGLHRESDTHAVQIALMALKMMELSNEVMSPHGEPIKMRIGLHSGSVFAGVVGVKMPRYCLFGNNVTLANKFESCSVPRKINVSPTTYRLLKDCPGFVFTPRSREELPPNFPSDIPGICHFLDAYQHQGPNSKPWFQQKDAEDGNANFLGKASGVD
# [2] = Plasma clearance in iv dosed Beagle dog measured up to 24 hrs by LC-MS analysis; assay type: ADME, organism-based, Canis lupus familiaris
# [3] = Clearance in Wistar rat at 0.3 mg/kg, iv measured up to 24 hrs by LC-MS analysis; assay type: ADME, organism-based; conditions: in vivo
# Outline: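 Rats dosed iv at 0.3 mg/kg; blood clearance determined.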
# [4] = Plasma clearance in iv dosed cynomolgus monkey measured up to 24 hrs by LC-MS analysis; assay type: ADME, organism-based, Macaca fascicularis
# [5] = biological target: T1, Guanylate cyclase soluble subunit alpha-1 (Rattus norvegicus); assay: Activation of recombinant rat sGC alpha1 subunit expressed in CHO cells assessed as induction of [32P-cGMP] formation by measuring efficacy using alpha-[32P-GTP] as substrate measured after 6 mins by luminescence assay relative to control; assay type: cell-based
# Cytochrome P450 1A2 = biological target: T2, Cytochrome P450 1A2 (Homo sapiens, UniProt P05177); assay: Induction of CYP1A2 in human hepatocytes at > 10000 ng/ml using phenacetin as substrate incubated for 60 mins by LC-MS/MS analysis; assay type: ADME, cell-based, Hepatocyte; conditions: 1 h
# T2 sequence (P05177 whole entry): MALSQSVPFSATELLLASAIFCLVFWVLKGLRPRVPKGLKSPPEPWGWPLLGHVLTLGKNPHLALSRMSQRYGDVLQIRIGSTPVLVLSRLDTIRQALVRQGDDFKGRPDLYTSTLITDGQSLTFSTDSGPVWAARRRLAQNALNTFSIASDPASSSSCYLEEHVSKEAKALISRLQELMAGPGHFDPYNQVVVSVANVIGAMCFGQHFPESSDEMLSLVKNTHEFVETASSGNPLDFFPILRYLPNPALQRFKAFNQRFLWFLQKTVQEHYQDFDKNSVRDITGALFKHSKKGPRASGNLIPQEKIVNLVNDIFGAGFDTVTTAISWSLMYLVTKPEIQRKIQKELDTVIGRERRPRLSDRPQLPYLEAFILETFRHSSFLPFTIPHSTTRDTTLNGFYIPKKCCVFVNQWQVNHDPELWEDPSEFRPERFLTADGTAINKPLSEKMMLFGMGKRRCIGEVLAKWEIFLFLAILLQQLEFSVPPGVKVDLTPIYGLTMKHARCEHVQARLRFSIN
# Cytochrome P450 3A4 = Cytochrome P450 3A4 (Homo sapiens, UniProt P08684); assay: Induction of CYP3A4 in human hepatocytes at > 10000 ng/ml using phenacetin as substrate incubated for 60 mins by LC-MS/MS analysis; assay type: ADME, cell-based, Hepatocyte; conditions: 1 h
# Sequence of Cytochrome P450 3A4 (P08684 whole entry): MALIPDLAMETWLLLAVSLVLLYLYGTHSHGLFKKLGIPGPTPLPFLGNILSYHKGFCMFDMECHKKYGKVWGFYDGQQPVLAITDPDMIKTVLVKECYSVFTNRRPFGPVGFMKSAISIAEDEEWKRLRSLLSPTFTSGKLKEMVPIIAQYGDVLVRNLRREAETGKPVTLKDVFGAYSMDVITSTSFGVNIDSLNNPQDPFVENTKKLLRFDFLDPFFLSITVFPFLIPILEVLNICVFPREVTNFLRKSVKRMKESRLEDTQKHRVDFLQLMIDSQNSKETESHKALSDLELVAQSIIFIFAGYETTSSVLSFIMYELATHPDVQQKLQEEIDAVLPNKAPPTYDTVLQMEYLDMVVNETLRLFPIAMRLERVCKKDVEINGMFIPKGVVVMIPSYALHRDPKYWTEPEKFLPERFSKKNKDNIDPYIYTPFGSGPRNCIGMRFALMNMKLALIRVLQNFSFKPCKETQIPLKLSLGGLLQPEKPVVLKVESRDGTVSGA
# [6] = Half life in iv dosed Beagle dog measured up to 24 hrs by LC-MS analysis; assay type: ADME, organism-based, Canis lupus familiaris; conditions: in vivo
# [7] = Oral bioavailability in Wistar rat measured up to 24 hrs by LC-MS analysis; assay type: ADME, organism-based; conditions: in vivo
# [8] = Volume of distribution at steady state in iv dosed Wistar rat measured up to 24 hrs by LC-MS analysis; assay type: ADME, organism-based; conditions: in vivo, read-out: Vdss
# Outline: (§1)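 Three animals per species and strain received an intravenous dose. Steady-state volume of distribution (L/kg) was derived from the blood concentration–time profile, alongside blood clearance and terminal half-life.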
# [9] = Oral bioavailability in Beagle dog measured up to 24 hrs by LC-MS analysis; assay type: ADME, organism-based, Canis lupus familiaris; conditions: in vivo
# [10] = Half life in iv dosed Wistar rat measured up to 24 hrs by LC-MS analysis; assay type: ADME, organism-based; conditions: in vivo
# [11] = Volume of distribution at steady state in iv dosed Beagle dog measured up to 24 hrs by LC-MS analysis; assay type: ADME, organism-based, Canis lupus familiaris; conditions: in vivo, read-out: Vdss; outline: as §1
# [12] = Activation of recombinant rat sGC expressed in CHO cells by luminescence assay; assay type: cell-based
# Outline: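 Stable CHO reporter cell line overexpressing rat sGC; cGMP formation read as luminescence. EC50 from concentration–response. MEC taken as lowest concentration giving at least threefold increase in basal luminescence.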
# [13] = Induction of CYP3A4 in human hepatocytes using phenacetin as substrate incubated for 60 mins by LC-MS/MS analysis; conditions: 1 h
compound,measurement,setting,value
O=C(O)CCCCCNC(=O)[C@H](c1ccc(CN2N=C(c3ccccc3)OCC2=O)cc1)C1CCCC1,MEC,[1],100 nM
C[C@H]([C@H](C(=O)Nc1cccc(CCC(=O)O)c1)c1ccc(CN2N=C(c3ccccc3)OCC2=O)cc1)C(F)(F)F,MEC,[1],3 nM
same,clearance,[2],1.4 L/h/kg
same,clearance,[3],1.62 L/h/kg
same,clearance,[4],1 L/h/kg
Cc1ccc(CC2(C(=O)O)CC2)cc1NC(=O)[C@H](c1ccc(Cl)cc1)[C@@H](C)C(F)(F)F,MEC,[1],3 nM
same,Efficacy,[5]; filed as activator,44%
C[C@H]([C@H](C(=O)Nc1cc(CC2(C(=O)O)CC2)ccc1F)c1ccc(Cl)cc1)C(F)(F)F,MEC,[1],0.3 nM
same,Efficacy,[5],34%
C[C@H]([C@H](C(=O)Nc1cccc(CC2(C(=O)O)CC2)c1)c1ccc(Cl)cc1)C(F)(F)F,MEC,[1],20 nM
same,Efficacy,[5],4%
Cc1c(CCC(=O)O)cccc1NC(=O)[C@H](c1ccc(CN2N=C(c3ccccc3)OCC2=O)cc1)[C@@H](C)C(F)(F)F,MEC,[1],3 nM
O=C(O)CCc1cccc(NC(=O)[C@H](c2ccc(CN3N=C(c4ccccc4)OCC3=O)cc2)C2CCCC2)c1,MEC,[1],10 nM
same,Activity,Cytochrome P450 1A2,Not Active
same,clearance,[2],0.16 L/h/kg
same,Activity,Cytochrome P450 3A4,Not Active
same,clearance,[3],3.85 L/h/kg
same,clearance,[4],0.86 L/h/kg
C[C@H]([C@H](C(=O)Nc1cc(CC2(C(=O)O)CC2)ccc1Cl)c1ccc(Cl)cc1)C(F)(F)F,MEC,[1],0.3 nM
same,half-life,[6],11 h
same,bioavailability,[7],84%
same,Vd,[8],1.5 L/kg
same,Efficacy,[5]; filed as activator,63%
same,bioavailability,[9],57%
same,clearance,[2],1.5 L/h/kg
same,clearance,[3],0.46 L/h/kg
same,half-life,[10],4.3 h
same,clearance,[4],0.24 L/h/kg
same,Vd,[11],3 L/kg
Cc1c(CCC(=O)O)cccc1NC(=O)C(c1ccc(CN2CCOC(c3ccccc3)=N2)cc1)C1CCCC1 (racemic),MEC,[1],1000 nM
O=C(Nc1cccc(CC2(C(=O)O)CC2)c1)[C@H](c1ccc(CN2N=C(c3ccccc3)OCC2=O)cc1)C1CCCC1,MEC,[1],1 nM
same,clearance,[2],0.82 L/h/kg
same,clearance,[3],3.3 L/h/kg
same,clearance,[4],1.8 L/h/kg
Cc1c(CCC(=O)O)cccc1NC(=O)[C@H](c1ccc(Cl)cc1)C1CCCC1,MEC,[1],200 nM
same,Efficacy,[5],19%
same,EC50,[12]; CHO,0.044 µM
same,clearance,[3],0.77 L/h/kg
CCN(C)C(C(=O)Nc1cccc(CCC(=O)O)c1C)c1ccc(CN2N=C(c3ccccc3)OCC2=O)cc1 (stereo unspecified),MEC,[1],300 nM
CC[C@@H](C)[C@H](C(=O)Nc1cccc(CCC(=O)O)c1C)N1CCC(CN2N=C(c3ccccc3)OCC2=O)CC1,MEC,[1],30 nM
C[C@H]([C@H](C(=O)Nc1ccc(Cl)c(CC2(C(=O)O)CC2)c1)c1ccc(Cl)cc1)C(F)(F)F,MEC,[1],300 nM
same,Efficacy,[5],1.2%
Cc1c(CCC(=O)O)cccc1NC(=O)[C@H](c1ccc(Cn2nc(-c3ccccc3)ccc2=O)cc1)C1CCCC1,MEC,[1],1 nM
Cc1c(CCC(=O)O)cccc1NC(=O)C(c1ccc(Cn2ncccc2=O)cc1)C1CCCC1 (racemic),MEC,[1],1000 nM
CN(C(=O)C(c1ccc(CN2N=C(c3ccccc3)OCC2=O)cc1)C1CCCC1)c1cccc(CCC(=O)O)c1 (stereo unspecified),MEC,[1],10000 nM
O=C(O)c1ccc(CNC(=O)C(c2ccc(CN3N=C(c4ccccc4)OCC3=O)cc2)C2CCCC2)cc1 (racemic),MEC,[1],10 nM
Cc1ccc(=O)n(Cc2ccc(C(C(=O)Nc3cccc(CCC(=O)O)c3C)C3CCCC3)cc2)n1 (racemic),MEC,[1],30 nM
O=C(NCCCCC1(C(=O)O)CC1)[C@H](c1ccc(CN2N=C(c3ccccc3)OCC2=O)cc1)C1CCCC1,MEC,[1],10 nM
same,clearance,[2],1.8 L/h/kg
same,clearance,[3],0.31 L/h/kg
same,clearance,[4],1.4 L/h/kg
CC(C)C(CC(=O)O)c1ccc(Cl)c(NC(=O)[C@H](c2ccc(Cl)cc2)[C@@H](C)C(F)(F)F)c1 (stereo in doubt; 44a) [listing 1 of 2 here],EC50,[12]; cho,0.028 µM
same,Activity,[13],10 nM
Cc1c(CCC(=O)O)cccc1NC(=O)[C@H](c1ccc(Cn2nc(C(F)(F)F)ccc2=O)cc1)C1CCCC1,MEC,[1],3 nM
O=C(N[C@@H](CO)c1ccccc1)C(c1ccc(Cn2nc(-c3ccccc3)c3ccccc3c2=O)cc1)C1CCCC1 (stereo partly specified),MEC,[1],100 nM
O=C(O)CCc1cccc(NC(=O)[C@@H](c2ccc(CN3N=C(c4ccccc4)OCC3=O)cc2)C2CCCC2)c1,MEC,[1],300 nM
CC(C)(CCCCNC(=O)[C@H](c1ccc(CN2N=C(c3ccccc3)OCC2=O)cc1)C1CCCC1)C(=O)O,MEC,[1],100 nM
Cc1c(CCC(=O)O)cccc1C(=O)NC(c1ccc(CN2N=C(c3ccccc3)OCC2=O)cc1)C1CCCC1 (stereo unspecified),MEC,[1],3000 nM
C[C@H]([C@H](C(=O)Nc1cc(C2(CC(=O)O)CCC2)ccc1Cl)c1ccc(Cl)cc1)C(F)(F)F,MEC,[1],1 nM
same,Efficacy,[5],37%
same,EC50,[12]; CHO,0.005 µM
same,Activity,[13],256 nM
Cc1c(CCC(=O)O)cccc1NC(=O)[C@H](c1ccc(CN2N=C(c3ccccc3)OCC2=O)cc1)C1CCCC1,MEC,[1],3 nM
same,Activity,Cytochrome P450 1A2,Not Active
same,Efficacy,[5]; filed as activator,110%
same,EC50,[12]; CHO,0.027 µM
same,Activity,Cytochrome P450 3A4,Not Active
CC(C)C(CC(=O)O)c1ccc(Cl)c(NC(=O)[C@H](c2ccc(Cl)cc2)[C@@H](C)C(F)(F)F)c1 (stereo in doubt; 44b) [listing 1 of 2 here],MEC,[1],3 nM
same,Efficacy,[5]; filed as activator,47%
CC(C)C(CC(=O)O)c1ccc(Cl)c(NC(=O)[C@H](c2ccc(Cl)cc2)[C@@H](C)C(F)(F)F)c1 (stereo in doubt; 44a) [listing 2 of 2 here],MEC,[1],6.5 nM
same,Efficacy,[5]; filed as activator,58%
C[C@H]([C@H](C(=O)Nc1cccc(CC2(C(=O)O)CC2)c1Cl)c1ccc(Cl)cc1)C(F)(F)F,MEC,[1],100 nM
same,Efficacy,[5],19%
CC(C)C(CC(=O)O)c1ccc(Cl)c(NC(=O)[C@H](c2ccc(Cl)cc2)[C@@H](C)C(F)(F)F)c1 (stereo in doubt; 44b) [listing 2 of 2 here],EC50,[12]; cho,0.01 µM
same,Activity,[13],< 29 nM
Cc1c(CCC(=O)O)cccc1NC(=O)[C@H](c1ccc(CN2N=C(c3ccccc3)OCC2=O)cc1)C(C)C,MEC,[1],30 nM
CC(C)(Cc1cccc(NC(=O)[C@H](c2ccc(CN3N=C(c4ccccc4)OCC3=O)cc2)C2CCCC2)c1)C(=O)O,MEC,[1],30 nM
O=C(O)[C@H]1Cc2cccc(NC(=O)[C@H](c3ccc(CN4N=C(c5ccccc5)OCC4=O)cc3)C3CCCC3)c2C1,MEC,[1],30 nM
Cc1c(C=C[C@H](c2ccc(CN3N=C(c4ccccc4)OCC3=O)cc2)C2CCCC2)cccc1CCC(=O)O (mixture of isomers),MEC,[1],300 nM
CC[C@H](C)[C@H](C(=O)Nc1cccc(CCC(=O)O)c1C)N1CCC(CN2N=C(c3ccccc3)OCC2=O)CC1,MEC,[1],7 nM
C[C@H]([C@H](C(=O)Nc1cc(C2(CC(=O)O)COC2)ccc1Cl)c1ccc(Cl)cc1)C(F)(F)F,MEC,[1],3 nM
same,Efficacy,[5]; filed as activator,52%
same,EC50,[12]; CHO,0.07 µM
same,Activity,[13],2245 nM
Cc1c(CCC(=O)O)cccc1NC(=O)[C@H](c1ccc(Cl)cc1)[C@@H](C)C(F)(F)F,MEC,[1],1000 nM
same,Efficacy,[5],18%
CC[C@@H](C)[C@H](C(=O)Nc1cccc(CCC(=O)O)c1C)c1ccc(CN2N=C(c3ccccc3)OCC2=O)cc1,MEC,[1],1 nM
CCc1ccc([C@@H](C(=O)Nc2cc(C3(CC(=O)O)CC3)ccc2F)[C@@H](C)C(F)(F)F)cc1,MEC,[1],10 nM
same,Efficacy,[5]; filed as activator,43%
same,EC50,[12]; CHO,0.111 µM
same,Activity,[13],31 nM
